{"data": "Assay results pooled from the literature", "target": "Serine/threonine-protein kinase 10 (STK10, Homo sapiens, UniProt O94804)", "note": "Protocols differ between the studies behind these lines."}
{"Compound": "COc1cnc(Nc2cccc(S(N)(=O)=O)c2)nc1N1CCN(c2ccccc2)C(=O)C1", "test": "binding, competition with immobilised ligand", "setting": "1 µM", "remaining binding": "100%"}
{"Compound": "CS(=O)(=O)NCC[C@H](NC(=O)c1cncc2c1cnn2-c1ccc(F)cc1)c1ccnc(S(C)(=O)=O)c1", "test": "cell-free assay, competition with immobilised ligand", "setting": "1 µM", "remaining binding": "100%"}
{"Compound": "O=C(c1ccc(Nc2ncc(Cl)c(-c3ccc(Cl)s3)n2)cc1)N1CCC(N2CCCC2)CC1", "test": "binding, competition with immobilised ligand", "setting": "1 µM", "remaining binding": "28%"}
{"Compound": "CC1=C(C#N)[C@@H](c2ccc3[nH]nc(C)c3c2)C(C#N)=C(c2ccc(Cl)cc2)N1", "test": "cell-free assay, competition with immobilised ligand", "setting": "1 µM", "remaining binding": "100%"}
{"Compound": "c1cncc(-c2cccc(Nc3nccc(NC4CCCCC4)n3)c2)c1", "test": "binding, competition with immobilised ligand", "setting": "10 µM", "remaining binding": "38%"}
{"Compound": "CN(C(=O)c1ccccc1)c1cc(N(C)c2ccc3c(c2)CCc2ccc(C(=O)NCCN4CCOCC4)cc2C3=O)ccc1F", "test": "cell-free assay, competition with immobilised ligand", "setting": "1 µM", "remaining binding": "100%"}
{"Compound": "Nc1ncc2c(n1)-c1c([nH]c3ccc(C#CC4CC4)cc13)CCCC2", "test": "binding, competition with immobilised ligand", "setting": "1 µM", "remaining binding": "99%"}
{"Compound": "c1cnn2ncc(-c3ccnc(N4CCC45COC5)n3)c2c1", "test": "binding", "setting": "1 µM", "remaining binding": "91%"}
{"Compound": "Cn1cc(Cl)c2c(Oc3c(F)cc(Nc4cc(Cl)nc(N)n4)cc3F)ccnc21", "test": "cell-free assay, competition with immobilised ligand", "setting": "0.1 µM", "remaining binding": "100%"}
{"Compound": "O=C(Nc1c[nH]nc1C(=O)NC1CCNCC1)c1cc(F)cc(F)c1", "test": "binding, competition with immobilised ligand", "setting": "1 µM", "remaining binding": "100%"}
{"Compound": "CN(CCCC(F)(F)F)c1nccc(-c2cnn3ncccc23)n1", "test": "binding", "setting": "1 µM", "remaining binding": "100%"}
{"Compound": "O=C(NCCCN1CCOCC1)c1ccc(Nc2ncc(Cl)c(-c3ccc(Cl)s3)n2)cc1", "test": "binding, competition with immobilised ligand", "setting": "1 µM", "remaining binding": "57%"}
{"Compound": "CN(C)c1nccc(-c2cnc3ncccn23)n1", "test": "binding", "setting": "1 µM", "remaining binding": "100%"}
{"Compound": "O=C(c1ccc(Nc2ncc(Cl)c(-c3cc4ccccc4s3)n2)cc1)N1CCC(N2CCCC2)CC1", "test": "binding, competition with immobilised ligand", "setting": "1 µM", "remaining binding": "43%"}
{"Compound": "N[C@@H]1CCN(c2nccc(-c3cnn4ncccc34)n2)C1", "test": "binding", "setting": "1 µM", "remaining binding": "100%"}
{"Compound": "CNC(=O)[C@@H]1CC[C@@H](n2c(-c3ccc4cnccc4c3)nc3ccc(C(=O)NCc4cccc(C(N)=O)c4)cc32)C1", "test": "binding, competition with immobilised ligand", "setting": "1 µM", "remaining binding": "83%"}
{"Compound": "C[C@@H]1CN(c2cc(-c3nn(C)c4ccc(OC5(C)CC5)cc34)ncn2)C[C@H](C)O1", "test": "cell-free assay, competition with immobilised ligand", "setting": "1 µM", "remaining binding": "91%"}
{"Compound": "C[C@H]1CCN(c2nccc(-c3cnn4ncccc34)n2)C1", "test": "binding", "setting": "1 µM", "remaining binding": "100%"}
{"Compound": "O=C(O)[C@@H]1[C@@H](Cn2nnc3ccccc3c2=O)CC[C@H]1C(=O)c1ccc(OCCC2CCOCC2)cc1", "test": "cell-free assay, competition with immobilised ligand", "setting": "1 µM", "remaining binding": "84%"}
{"Compound": "F[C@@H]1CCN(c2nccc(-c3cnn4ncccc34)n2)C1", "test": "binding", "setting": "1 µM", "remaining binding": "90%"}
